Assay results from ChEMBL document CHEMBL1131936, “Structure-activity relationships of a series of benzothiophene-derived NPY Y1 antagonists: optimization of the C-2 side chain” (Bioorg Med Chem Lett, 1999).

What follows are compounds tested against T1, Neuropeptide Y receptor type 1 (Homo sapiens, UniProt P25929) (assay: Ability to displace [125I]pPYY from AV12 cell line stably transfected with cloned human neuropeptide Y receptor type 1.).
T1 sequence (P25929 whole entry): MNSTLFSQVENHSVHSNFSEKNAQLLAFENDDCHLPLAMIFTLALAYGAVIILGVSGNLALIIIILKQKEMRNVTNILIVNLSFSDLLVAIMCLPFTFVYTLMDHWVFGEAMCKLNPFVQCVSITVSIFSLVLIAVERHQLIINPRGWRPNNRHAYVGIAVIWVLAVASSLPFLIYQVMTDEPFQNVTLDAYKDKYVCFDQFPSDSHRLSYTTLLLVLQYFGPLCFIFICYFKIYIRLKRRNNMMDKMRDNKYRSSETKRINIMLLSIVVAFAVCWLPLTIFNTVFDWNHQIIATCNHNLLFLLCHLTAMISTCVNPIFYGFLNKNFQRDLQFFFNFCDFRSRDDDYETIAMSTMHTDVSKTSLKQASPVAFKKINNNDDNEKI
Type: cell-based
Summary of the method: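 Membranes prepared from AV12 cells stably transfected with the human Y1 receptor; test compound displacement of 125I-porcine PYY binding measured, method as previously reported. Ki reported in μM.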

Row | SMILES | Ki
1 | C=CCc1ccccc1OCc1sc2ccccc2c1CCN1CCC(N(C)C)CC1 | 980 nM
2 | CN(C)C1CCN(CCc2c(COc3ccc(CO)cc3Br)sc3ccccc23)CC1 | 190 nM
3 | CN(C)C1CCN(CCc2c(C(Oc3ccc(Cl)cc3Cl)c3ccccc3)sc3ccccc23)CC1 (stereo unspecified) | 5800 nM
4 | CN(C)C1CCN(CCc2c(COc3ccccc3)sc3ccccc23)CC1 | 1260 nM
5 | CN(C)C1CCN(CCc2c(COc3ccc(-c4ccccc4)cc3)sc3ccccc23)CC1 | 3700 nM
6 | CN(C)C1CCN(CCc2c(COc3ccc(Br)cc3C(N)=O)sc3ccccc23)CC1 | 172 nM
7 | Cc1ccc(OCc2sc3ccccc3c2CCN2CCC(N(C)C)CC2)cc1 | 370 nM
8 | CN(C)C1CCN(CCc2c(C#Cc3ccc(Cl)cc3Cl)sc3ccccc23)CC1 | 7900 nM
9 | CN(C)C1CCN(CCc2c(/C=N/c3ccc(Cl)cc3Cl)sc3ccccc23)CC1 | 12600 nM
10 | Cc1cc(C)c(OCc2sc3ccccc3c2CCN2CCC(N(C)C)CC2)c(C)c1 | 2420 nM
11 | CN(C)C1CCN(CCc2c(COc3ccc(Br)cc3C(F)(F)F)sc3ccccc23)CC1 | 720 nM
12 | CN(C)C1CCN(CCc2c(/C=C/c3ccc(Cl)cc3Cl)sc3ccccc23)CC1 | 12400 nM
13 | CN(C)C1CCN(CCc2c(COc3ccc(C#N)cc3Br)sc3ccccc23)CC1 | 380 nM
14 | CN(C)C1CCN(CCc2c(COc3ccccc3Br)sc3ccccc23)CC1 | 450 nM
15 | Clc1ccc(OCc2sc3ccccc3c2CCCN2CCCCC2)cc1 | 2600 nM
16 | Cc1ccc(OCc2sc3ccccc3c2CCN2CCC(N(C)C)CC2)c(Br)c1 | 78 nM
17 | CN(C)C1CCN(CCc2c(C(O)c3ccc(Cl)cc3Cl)sc3ccccc23)CC1 (stereo unspecified) | 3800 nM
18 | CN(C)C1CCN(CCc2c(Cc3ccc(Cl)cc3Cl)sc3ccccc23)CC1 | 4200 nM
19 | CN(C)C1CCN(CCc2c(CO)sc3ccccc23)CC1 | 88000 nM
20 | CN(C)C1CCN(CCc2c(CNc3ccc(Cl)cc3Cl)sc3ccccc23)CC1 | 1700 nM
21 | CN(C)C1CCN(CCc2c(COc3c(Br)cc(Br)cc3Br)sc3ccccc23)CC1 | 3600 nM
22 | CC(CN1CCC(N(C)C)CC1)c1c(COc2ccc(Cl)cc2Cl)sc2ccccc12 (stereo unspecified) | 690 nM
23 | Cc1cc(Br)ccc1OCc1sc2ccccc2c1CCN1CCC(N(C)C)CC1 | 420 nM
24 | CN(C)C1CCN(CCc2c(COc3ccc(Br)cc3CO)sc3ccccc23)CC1 | 15 nM
25 | Cc1ccc(OCc2sc3ccccc3c2CCN2CCC(N(C)C)CC2)c(C(C)(C)C)c1 | 2830 nM

Row | SMILES | Ki
26 | CN(C)C1CCN(CCc2c(COc3ccccc3C=O)sc3ccccc23)CC1 | 2760 nM
27 | CN(C)C1CCN(CCc2c(-c3ccc(Cl)cc3Cl)sc3ccccc23)CC1 | 6500 nM
28 | Clc1ccc(OCc2sc3ccccc3c2CCN2CCCCC2)cc1 | 1900 nM
29 | CN(C)Cc1cc(Br)ccc1OCc1sc2ccccc2c1CCN1CCC(N(C)C)CC1 | 2430 nM
30 | COC(c1ccc(Cl)cc1Cl)c1sc2ccccc2c1CCN1CCC(N(C)C)CC1 (stereo unspecified) | 4000 nM
31 | CNCc1cc(Br)ccc1OCc1sc2ccccc2c1CCN1CCC(N(C)C)CC1 | 660 nM
32 | CN(C)C1CCN(CCc2c(COc3ccc(C(F)(F)F)cc3)sc3ccccc23)CC1 | 740 nM
33 | CC(Oc1ccc(Cl)cc1Cl)c1sc2ccccc2c1CCN1CCC(N(C)C)CC1 (stereo unspecified) | 1700 nM
34 | CN(C)C1CCN(CCc2c(COc3ccccc3I)sc3ccccc23)CC1 | 380 nM
35 | CN(C)C1CCN(CCc2c(COc3ccc(Cl)cc3Cl)sc3ccccc23)CC1 | 140 nM
36 | COCc1cc(Br)ccc1OCc1sc2ccccc2c1CCN1CCC(N(C)C)CC1 | 11 nM
37 | CN(C)C1CCN(CCc2c(CCOc3ccc(Cl)cc3Cl)sc3ccccc23)CC1 | 2800 nM
38 | CN(C)C1CCN(CCc2c(C(C)(C)Oc3ccc(Cl)cc3Cl)sc3ccccc23)CC1 | 12000 nM
39 | CN(C)C1CCN(CCc2c(COc3ccccc3CO)sc3ccccc23)CC1 | 450 nM
40 | CN(C)C1CCN(CCc2c(COc3ccc(Br)cc3)sc3ccccc23)CC1 | 160 nM
41 | Clc1ccc(OCc2sc3ccccc3c2CN2CCCCC2)cc1 | 11100 nM
42 | Cc1ccc(OCc2sc3ccccc3c2CCN2CCC(N(C)C)CC2)c(C)c1 | 120 nM
43 | CN(C)C1CCN(CCc2c(/C=N/Nc3ccc(Cl)cc3Cl)sc3ccccc23)CC1 | 4500 nM
44 | CN(C)C1CCN(CCc2c(COc3ccc(Br)cc3Br)sc3ccccc23)CC1 | 120 nM
45 | CN(C)C1CCN(CCc2c(COc3ccc(Br)cc3C#N)sc3ccccc23)CC1 | 13 nM
46 | CN(C)C1CCN(CCc2c(C(=O)c3ccc(Cl)cc3Cl)sc3ccccc23)CC1 | 5600 nM
47 | CN(C)C1CCN(CCc2c(COc3ccc(Cl)cc3)sc3ccccc23)CC1 | 310 nM
48 | Cc1ccccc1OCc1sc2ccccc2c1CCN1CCC(N(C)C)CC1 | 420 nM
49 | CN(C)C1CCN(CCc2c(C(=O)Nc3ccc(Cl)cc3Cl)sc3ccccc23)CC1 | 2300 nM

The compounds below were run against T1, Neuropeptide Y receptor type 1 (assay: Functional Neuropeptide Y receptor type 1 antagonism was evaluated by its ability to reverse NPY induced inhibition of forskolin-stimulated cyclic AMP production in SK-N-MC cells).
Type: cell-based
Summary of the method: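 SK-N-MC cells; forskolin-stimulated cyclic AMP production inhibited by NPY, and test compound reversal of this inhibition measured. Ki derived, n = 2–3 determinations.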

Row | SMILES | Ki
50 | CN(C)C1CCN(CCc2c(COc3ccc(Br)cc3CO)sc3ccccc23)CC1 | 1200 nM
51 | CN(C)C1CCN(CCc2c(COc3ccc(Cl)cc3Cl)sc3ccccc23)CC1 | 4700 nM
